Experimental data taken from ChEMBL document CHEMBL1143798, “Pyrimido[4,5-c]quinolin-1(2H)-ones as a novel class of antimitotic agents: Synthesis and in vitro cytotoxic activity” (Eur J Med Chem, 2007).

Assays:
[1] = tested on: HT-1080; assay: Cytotoxicity against human HT1080 cells by MTT assay; assay type: functional, cell-based
Outline: (§1)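 Cells grown in DMEM with 10% FBS and antibiotics at 37 °C, 5% CO2, seeded ~5000/well; compound in DMSO added after 24 h, 72 h exposure. MTT (1 mg/mL final, serum- and phenol-red-free DMEM) 4 h, formazan dissolved in 2-propanol, OD 550 nm (ref 690 nm). IC50 = concentration halving OD vs untreated; mean of three independent experiments with SD; doxorubicin positive control.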

[2] = tested on: MDA-MB-231; assay: Cytotoxicity against human MDA-MB-231 cells by MTT assay; assay type: functional, cell-based; outline: as §1
[3] = tested on: HT-29; assay: Cytotoxicity against human HT29 cells by MTT assay; assay type: functional, cell-based; outline: as §1
[4] = tested on: HT-1080; assay: Cell cycle arrest in human HT1080 cells by accumulation at S phase at 5 uM after 36 hrs; assay type: functional
Outline: (§2)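 HT-1080 fibrosarcoma cells exposed 36 h, then trypsinized, PBS-washed, fixed in 50% ethanol and stained with propidium iodide containing RNase; DNA content measured by flow cytometry and cell-cycle phase distribution (G0/G1, S, G2/M) determined from DNA histograms.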

[5] = tested on: HT-1080; assay: Cell cycle arrest in human HT1080 cells by accumulation at G2/M phase at 5 uM after 36 hrs; assay type: functional; outline: as §2
[6] = tested on: HT-1080; assay: Induction of apoptosis in human HT1080 cells by flow cytometer; assay type: functional
Outline: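 HT-1080 cells incubated 36 h, ethanol-fixed (50%) and stained with RNase-containing propidium iodide; apoptosis estimated by flow cytometry as sub-diploid peak in DNA-content histogram, expressed as percentage of total events collected.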

[7] = tested on: HT-1080; assay: Cell cycle arrest in human HT1080 cells by accumulation at G0/G1 phase at 5 uM after 36 hrs; assay type: functional; outline: as §2
[8] = tested on: HT-1080; assay: Inhibition of tubulin polymerization in human HT1080 cells after 36 hrs by Western analysis; assay type: functional, cell-based
Outline: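 Cells lysed in 20 mM Tris-HCl pH 6.8, 1 mM MgCl2, 2 mM EGTA, 0.5% NP-40 with protease/phosphatase inhibitors; spun 13,000 × g 10 min to separate soluble from polymerized tubulin pellet; fractions run on 10% SDS-PAGE, anti-α-tubulin Western blot.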

| SMILES | IC50 [1] [µM] | IC50 [2] [µM] | IC50 [3] [µM] | Activity [4] [%] | Activity [5] [%] | Activity [6] [%] | Activity [7] [%] | Activity [8] |
| --- | --- | --- | --- | --- | --- | --- | --- | --- |
| Nn1c(-c2ccccc2)nc2c(-c3ccc(Cl)cc3)nc3ccccc3c2c1=O | 23 | > 100 | > 100 |  |  |  |  |  |
| Cc1nc2c(-c3ccc(Br)cc3)nc3ccccc3c2c(=O)n1N | 44.8 | > 100 | 77.8 |  |  |  |  |  |
| Nn1c(-c2ccc(Cl)cc2)nc2c(-c3ccc(Br)cc3)nc3ccc(Cl)cc3c2c1=O | 1.84 | 2.89 | 2.82 | 22.48 | 27.75 | 9.14 | 49.76 |  |
| Nn1c(-c2ccc(Cl)cc2)nc2c(-c3ccc(Cl)cc3)nc3ccccc3c2c1=O | 6.84 | 55.3 | 18.1 |  |  |  |  |  |
| Cc1nc2c(-c3ccc(Cl)cc3)nc3ccccc3c2c(=O)n1N | > 100 | > 100 | > 100 |  |  |  |  |  |
| Cc1nc2c(-c3ccc(Cl)cc3)nc3ccc(Cl)cc3c2c(=O)n1N | 34.3 | > 100 | 52 |  |  |  |  |  |
| Nn1c(-c2ccccc2)nc2c(-c3ccc(Br)cc3)nc3ccccc3c2c1=O | 47.4 | > 100 | 89.9 |  |  |  |  |  |
| Nn1c(-c2ccccc2)nc2c(-c3ccc(Br)cc3)nc3ccc(Cl)cc3c2c1=O | 1.48 | 13.7 | 2.14 | 28 | 26.22 | 5.51 | 45.78 |  |
| Nn1c(-c2ccccc2)nc2c(-c3ccc(Cl)cc3)nc3ccc(Cl)cc3c2c1=O | 2.9 | 15.8 | 4.68 | 26.86 | 22.46 | 2.21 | 50.68 |  |
| Nn1c(-c2ccc(Cl)cc2)nc2c(-c3ccc(Cl)cc3)nc3ccc(Cl)cc3c2c1=O | 1.23 | 1.82 | 1.97 | 11.26 | 31.49 | 7.62 | 57.25 | Dose-dependent effect |
| Nn1c(-c2ccc(Cl)cc2)nc2c(-c3ccc(Br)cc3)nc3ccccc3c2c1=O | 10.8 | 34.2 | 23.2 |  |  |  |  |  |
| COc1cccc2c1C(=O)c1c(O)c3c(c(O)c1C2=O)C[C@@](O)(C(=O)CO)C[C@@H]3O[C@H]1C[C@H](N)[C@H](O)[C@H](C)O1 [DOXORUBICIN] | 0.022 | 0.03 | 0.35 |  |  |  |  |  |
